target: T1, Sodium/glucose cotransporter 2 (Homo sapiens, UniProt P31639); experiment: Inhibition of human SGLT2 expressed in CHO-K1 cells assessed as inhibition of [14C]-AMG uptake up to 120 mins by scintillation counting method; assay type: cell-based
T1 sequence (P31639 whole entry): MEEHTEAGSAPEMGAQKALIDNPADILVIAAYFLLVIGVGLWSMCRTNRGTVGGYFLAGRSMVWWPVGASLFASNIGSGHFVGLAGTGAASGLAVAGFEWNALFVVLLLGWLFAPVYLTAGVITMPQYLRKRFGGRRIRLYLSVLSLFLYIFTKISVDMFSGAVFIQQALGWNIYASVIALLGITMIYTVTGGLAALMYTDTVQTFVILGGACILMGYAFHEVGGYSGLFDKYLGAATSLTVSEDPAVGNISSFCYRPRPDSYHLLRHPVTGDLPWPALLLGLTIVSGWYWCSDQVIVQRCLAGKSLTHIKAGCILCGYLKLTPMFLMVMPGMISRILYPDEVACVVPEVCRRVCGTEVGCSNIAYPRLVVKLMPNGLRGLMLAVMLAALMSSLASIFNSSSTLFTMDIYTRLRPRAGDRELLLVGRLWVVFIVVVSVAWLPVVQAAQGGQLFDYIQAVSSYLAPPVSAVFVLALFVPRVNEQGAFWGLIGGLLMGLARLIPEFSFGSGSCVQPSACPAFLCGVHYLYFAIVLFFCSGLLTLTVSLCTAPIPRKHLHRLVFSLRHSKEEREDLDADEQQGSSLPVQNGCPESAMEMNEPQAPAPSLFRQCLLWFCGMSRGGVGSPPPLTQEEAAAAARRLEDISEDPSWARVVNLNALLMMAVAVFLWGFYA
Method in brief: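 Uptake of 3 µM [¹⁴C]-AMG ± inhibitor at 37 °C, stopped with ice-cold KRH. Cells lysed in 0.1% SDS 24 h, then counted. Inhibition vs DMSO-only wells. EC₅₀ from sigmoidal fit, mean of ≥3 determinations.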

Compound | EC50
CCOc1ccc(Cc2cc([C@@H]3O[C@H]([C@H](O)CO)[C@H](O)[C@H]3O)ccc2C)cc1 | 34 µM
Cc1ccc([C@@H]2O[C@H]([C@H](O)CO)[C@H](O)[C@H]2O)cc1Cc1ccc(C(C)C)cc1 | 11 µM
CCc1ccc(Cc2cc([C@@H]3O[C@H]([C@H](O)CO)[C@H](O)[C@H]3O)ccc2C)cc1 | 2.5 µM
CCOc1ccc(Cc2cc([C@@H]3O[C@H]([C@H](O)CO)[C@H](O)[C@H]3O)c(OC)cc2Cl)cc1 | 46 µM
COc1cc(Cl)c(Cc2ccc(C(C)C)cc2)cc1[C@@H]1O[C@H]([C@H](O)CO)[C@H](O)[C@H]1O | 21 µM
CCc1ccc(Cc2cc([C@@H]3O[C@H]([C@H](O)CO)[C@H](O)[C@H]3O)c(OC)cc2Cl)cc1 | 0.62 µM
COc1ccc(Cc2cc([C@@H]3O[C@H]([C@H](O)CO)[C@H](O)[C@H]3O)ccc2Cl)cc1 | 35 µM
COc1cccc(Cc2cc([C@@H]3O[C@H]([C@H](O)CO)[C@H](O)[C@H]3O)ccc2Cl)c1 | > 50 µM
COc1ccccc1Cc1cc([C@@H]2O[C@H]([C@H](O)CO)[C@H](O)[C@H]2O)ccc1Cl | > 50 µM
OC[C@@H](O)[C@H]1O[C@@H](c2ccc(Cl)c(Cc3ccc(F)cc3)c2)[C@H](O)[C@H]1O | > 50 µM
CSc1ccc(Cc2cc([C@@H]3O[C@H]([C@H](O)CO)[C@H](O)[C@H]3O)ccc2Cl)cc1 | 3.7 µM
OC[C@@H](O)[C@H]1O[C@@H](c2ccc(Cl)c(Cc3ccc(Oc4ccccc4)cc3)c2)[C@H](O)[C@H]1O | > 50 µM
COc1ccc2cc(Cc3cc([C@@H]4O[C@H]([C@H](O)CO)[C@H](O)[C@H]4O)ccc3Cl)ccc2c1 | 5.1 µM
OC[C@@H](O)[C@H]1O[C@@H](c2ccc(Cl)c(Cc3ccc4c(c3)OCO4)c2)[C@H](O)[C@H]1O | > 50 µM
CCOc1ccc(Cc2cc([C@@H]3O[C@H]([C@H](O)CO)[C@H](O)[C@H]3O)ccc2Cl)cc1 | > 50 µM
CC(C)c1ccc(Cc2cc([C@@H]3O[C@H]([C@H](O)CO)[C@H](O)[C@H]3O)ccc2Cl)cc1 | 33 µM

Source: ChEMBL document CHEMBL2440078, “Synthesis and biological evaluation of novel C-aryl d-glucofuranosides as sodium-dependent glucose co-transporter 2 inhibitors” (Bioorg Med Chem, 2013)
